# pIC50, pKi: −log10 of the molar value.
# Target: T1, Acetylcholinesterase (Homo sapiens, UniProt P22303)
# Assay: Inhibition of AChE in human erythrocytes using acetylthiocholineiodide as substrate pre-incubated for 10 mins followed by substrate addition and measured for 6 mins by DTNB reagent based Ellman's method
# Format: cell-based, Erythrocyte
# Conditions: not given
# T1 sequence (P22303 whole entry): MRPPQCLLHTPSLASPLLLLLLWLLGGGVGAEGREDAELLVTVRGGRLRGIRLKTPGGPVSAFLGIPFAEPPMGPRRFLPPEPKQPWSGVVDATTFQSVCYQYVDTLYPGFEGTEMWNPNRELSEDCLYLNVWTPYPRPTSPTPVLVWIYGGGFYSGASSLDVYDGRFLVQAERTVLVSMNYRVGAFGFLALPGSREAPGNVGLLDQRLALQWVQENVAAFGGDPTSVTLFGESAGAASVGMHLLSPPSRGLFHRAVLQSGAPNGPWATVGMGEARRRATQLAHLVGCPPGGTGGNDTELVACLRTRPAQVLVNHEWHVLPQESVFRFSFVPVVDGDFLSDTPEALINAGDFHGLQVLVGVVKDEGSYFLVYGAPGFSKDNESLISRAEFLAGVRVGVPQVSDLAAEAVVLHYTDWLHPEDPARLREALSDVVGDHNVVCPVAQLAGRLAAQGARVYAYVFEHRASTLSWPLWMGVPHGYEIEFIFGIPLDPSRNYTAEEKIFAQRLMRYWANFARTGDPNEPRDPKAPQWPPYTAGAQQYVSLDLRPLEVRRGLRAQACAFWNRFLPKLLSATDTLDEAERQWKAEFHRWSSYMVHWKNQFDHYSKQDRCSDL
row,SMILES,pIC50
1,CCOC(=O)c1c(C)nc(N2CCN(S(=O)(=O)c3ccc(N)c(Cl)c3)CC2)nc1-c1ccccc1,7.10
2,CCOC(=O)c1c(C)nc(N2CCN(S(=O)(=O)c3ccc(N)cc3)CC2)nc1-c1ccc(OC)cc1,7.14
3,CCOC(=O)c1c(C)nc(N2CCN(S(=O)(=O)c3ccc(NC(C)=O)c(OC)c3)CC2)nc1-c1ccccc1,7.10
4,CCOC(=O)c1c(C)nc(N2CCN(S(=O)(=O)c3ccc(N)c(OC)c3)CC2)nc1-c1ccccc1,7.07
5,CCOC(=O)c1c(C)nc(N2CCN(S(=O)(=O)c3ccc(N)c(F)c3)CC2)nc1-c1ccc(OC)cc1,7.00
6,CCOC(=O)c1c(C)nc(N2CCN(S(=O)(=O)c3ccc(NC(C)=O)c(Cl)c3)CC2)nc1-c1ccc(OC)cc1,7.06
7,CCOC(=O)c1c(C)nc(N2CCN(S(=O)(=O)c3ccc(N)c(Cl)c3)CC2)nc1-c1ccc(OC)c(OC)c1,7.29
8,CCOC(=O)c1c(C)nc(N2CCN(S(=O)(=O)c3ccc(NC(C)=O)c(F)c3)CC2)nc1-c1ccccc1,7.01
9,CCOC(=O)c1c(C)nc(N2CCN(S(=O)(=O)c3ccc(NC(C)=O)c(Cl)c3)CC2)nc1-c1ccc(OC)c(OC)c1,7.32
10,CCOC(=O)c1c(C)nc(N2CCN(S(=O)(=O)c3ccc(N)c(OC)c3)CC2)nc1-c1ccc(OC)cc1,7.16
11,CCOC(=O)c1c(C)nc(N2CCN(S(=O)(=O)c3ccc(N)c(OC)c3)CC2)nc1-c1ccc(OC)c(OC)c1,7.07
12,CCOC(=O)c1c(C)nc(N2CCN(S(=O)(=O)c3ccc(NC(C)=O)cc3)CC2)nc1-c1ccc(OC)c(OC)c1,7.05
13,CCOC(=O)c1c(C)nc(N2CCN(S(=O)(=O)c3ccc(NC(C)=O)cc3)CC2)nc1-c1ccccc1,6.93
14,CCOC(=O)c1c(C)nc(N2CCN(S(=O)(=O)c3ccc(N)c(Cl)c3)CC2)nc1-c1ccc(OC)cc1,7.11
15,CCOC(=O)c1c(C)nc(N2CCN(S(=O)(=O)c3ccc(NC(C)=O)c(OC)c3)CC2)nc1-c1ccc(OC)c(OC)c1,7.10
16,CCOC(=O)c1c(C)nc(N2CCN(S(=O)(=O)c3ccc(NC(C)=O)c(F)c3)CC2)nc1-c1ccc(OC)cc1,7.04
17,CCOC(=O)c1c(C)nc(N2CCN(S(=O)(=O)c3ccc(N)cc3)CC2)nc1-c1ccc(OC)c(OC)c1,7.17
18,CCOC(=O)c1c(C)nc(N2CCN(S(=O)(=O)c3ccc(N)c(F)c3)CC2)nc1-c1ccc(OC)c(OC)c1,7.18
19,CCOC(=O)c1c(C)nc(N2CCN(S(=O)(=O)c3ccc(N)c(F)c3)CC2)nc1-c1ccccc1,< 6.70
20,CCOC(=O)c1c(C)nc(N2CCN(S(=O)(=O)c3ccc(NC(C)=O)c(OC)c3)CC2)nc1-c1ccc(OC)cc1,7.10
21,CCOC(=O)c1c(C)nc(N2CCN(S(=O)(=O)c3ccc(NC(C)=O)c(F)c3)CC2)nc1-c1ccc(OC)c(OC)c1,7.12
22,CCOC(=O)c1c(C)nc(N2CCN(S(=O)(=O)c3ccc(NC(C)=O)cc3)CC2)nc1-c1ccc(OC)cc1,6.88
23,CCOC(=O)c1c(C)nc(N2CCN(S(=O)(=O)c3ccc(NC(C)=O)c(Cl)c3)CC2)nc1-c1ccccc1,6.84
24,CCOC(=O)c1c(C)nc(N2CCN(S(=O)(=O)c3ccc(N)cc3)CC2)nc1-c1ccccc1,< 6.70

# Target: T2, Cholinesterase (Homo sapiens, UniProt P06276)
# T2 sequence (P06276 whole entry): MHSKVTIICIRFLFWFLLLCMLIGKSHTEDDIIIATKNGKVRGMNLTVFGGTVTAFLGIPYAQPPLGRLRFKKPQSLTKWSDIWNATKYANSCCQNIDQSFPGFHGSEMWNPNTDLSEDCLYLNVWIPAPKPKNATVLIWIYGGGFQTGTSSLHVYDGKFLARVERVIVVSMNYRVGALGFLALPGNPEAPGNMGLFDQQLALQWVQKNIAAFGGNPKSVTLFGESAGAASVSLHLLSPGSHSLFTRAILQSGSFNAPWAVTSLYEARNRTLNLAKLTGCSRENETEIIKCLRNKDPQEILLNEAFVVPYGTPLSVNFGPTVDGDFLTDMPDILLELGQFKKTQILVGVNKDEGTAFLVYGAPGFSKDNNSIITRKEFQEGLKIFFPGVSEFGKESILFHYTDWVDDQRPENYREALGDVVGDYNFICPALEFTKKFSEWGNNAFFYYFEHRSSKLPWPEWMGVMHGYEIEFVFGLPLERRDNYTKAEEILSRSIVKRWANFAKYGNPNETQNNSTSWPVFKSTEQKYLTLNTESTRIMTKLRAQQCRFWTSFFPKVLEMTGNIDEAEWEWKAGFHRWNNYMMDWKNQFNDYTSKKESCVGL
# Assay: Inhibition of BuChE in human serum using butyrylthiocholineiodide as substrate pre-incubated for 10 mins followed by substrate addition and measured for 6 mins by DTNB reagent based Ellman's method
# Format: cell-free
# Conditions: not given
# Summary of the method: (§1)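 AChE from human erythrocytes at 0.25 U/ml in 20 mM HEPES pH 8 with 0.1% Triton X-100, or BuChE from human serum at 0.25 U/ml in 0.1% gelatine. Substrate ATCI or BTCI at […], DTNB […], in 0.1 M PBS pH 7.4. Enzyme and inhibitor (DMSO stock, five concentrations) preincubated 10 min, then substrate added; rate followed 6 min at 37 °C. Non-enzymatic blank subtracted. Triplicates; IC50 from log concentration–percent inhibition curves.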
row,SMILES,pIC50
1,CCOC(=O)c1c(C)nc(N2CCN(S(=O)(=O)c3ccc(N)c(Cl)c3)CC2)nc1-c1ccccc1,6.86
2,CCOC(=O)c1c(C)nc(N2CCN(S(=O)(=O)c3ccc(N)cc3)CC2)nc1-c1ccc(OC)cc1,6.72
3,CCOC(=O)c1c(C)nc(N2CCN(S(=O)(=O)c3ccc(NC(C)=O)c(OC)c3)CC2)nc1-c1ccccc1,6.73
4,CCOC(=O)c1c(C)nc(N2CCN(S(=O)(=O)c3ccc(N)c(OC)c3)CC2)nc1-c1ccccc1,6.73
5,CCOC(=O)c1c(C)nc(N2CCN(S(=O)(=O)c3ccc(N)c(F)c3)CC2)nc1-c1ccc(OC)cc1,6.81
6,CCOC(=O)c1c(C)nc(N2CCN(S(=O)(=O)c3ccc(NC(C)=O)c(Cl)c3)CC2)nc1-c1ccc(OC)cc1,< 6.70
7,CCOC(=O)c1c(C)nc(N2CCN(S(=O)(=O)c3ccc(N)c(Cl)c3)CC2)nc1-c1ccc(OC)c(OC)c1,6.81
8,CCOC(=O)c1c(C)nc(N2CCN(S(=O)(=O)c3ccc(NC(C)=O)c(F)c3)CC2)nc1-c1ccccc1,6.71
9,CCOC(=O)c1c(C)nc(N2CCN(S(=O)(=O)c3ccc(NC(C)=O)c(Cl)c3)CC2)nc1-c1ccc(OC)c(OC)c1,6.80
10,CCOC(=O)c1c(C)nc(N2CCN(S(=O)(=O)c3ccc(N)c(OC)c3)CC2)nc1-c1ccc(OC)cc1,6.73
11,CCOC(=O)c1c(C)nc(N2CCN(S(=O)(=O)c3ccc(N)c(OC)c3)CC2)nc1-c1ccc(OC)c(OC)c1,< 6.70
12,CCOC(=O)c1c(C)nc(N2CCN(S(=O)(=O)c3ccc(NC(C)=O)cc3)CC2)nc1-c1ccc(OC)c(OC)c1,6.78
13,CCOC(=O)c1c(C)nc(N2CCN(S(=O)(=O)c3ccc(NC(C)=O)cc3)CC2)nc1-c1ccccc1,< 6.70
14,CCOC(=O)c1c(C)nc(N2CCN(S(=O)(=O)c3ccc(N)c(Cl)c3)CC2)nc1-c1ccc(OC)cc1,6.75
15,CCOC(=O)c1c(C)nc(N2CCN(S(=O)(=O)c3ccc(NC(C)=O)c(OC)c3)CC2)nc1-c1ccc(OC)c(OC)c1,< 6.70
16,CCOC(=O)c1c(C)nc(N2CCN(S(=O)(=O)c3ccc(NC(C)=O)c(F)c3)CC2)nc1-c1ccc(OC)cc1,6.77
17,CCOC(=O)c1c(C)nc(N2CCN(S(=O)(=O)c3ccc(N)cc3)CC2)nc1-c1ccc(OC)c(OC)c1,< 6.70
18,CCOC(=O)c1c(C)nc(N2CCN(S(=O)(=O)c3ccc(N)c(F)c3)CC2)nc1-c1ccc(OC)c(OC)c1,6.75
19,CCOC(=O)c1c(C)nc(N2CCN(S(=O)(=O)c3ccc(N)c(F)c3)CC2)nc1-c1ccccc1,< 6.70
20,CCOC(=O)c1c(C)nc(N2CCN(S(=O)(=O)c3ccc(NC(C)=O)c(OC)c3)CC2)nc1-c1ccc(OC)cc1,6.71
21,CCOC(=O)c1c(C)nc(N2CCN(S(=O)(=O)c3ccc(NC(C)=O)c(F)c3)CC2)nc1-c1ccc(OC)c(OC)c1,6.73
22,CCOC(=O)c1c(C)nc(N2CCN(S(=O)(=O)c3ccc(NC(C)=O)cc3)CC2)nc1-c1ccc(OC)cc1,< 6.70
23,CCOC(=O)c1c(C)nc(N2CCN(S(=O)(=O)c3ccc(NC(C)=O)c(Cl)c3)CC2)nc1-c1ccccc1,6.81
24,CCOC(=O)c1c(C)nc(N2CCN(S(=O)(=O)c3ccc(N)cc3)CC2)nc1-c1ccccc1,< 6.70

# Target: T1, Acetylcholinesterase
# Assay: Non-competitive inhibition of AChE in human erythrocytes measured at 2 mins interval for 10 mins by Dixon plot analysis
# Format: cell-based, Erythrocyte
# Conditions: not given
# Summary of the method: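 Human AChE kinetics in the Ellman DTNB assay. Inhibitor at 25, 50 and 100 nM, each with six ATCI concentrations, against an inhibitor-free series. Activity read every 2 min over 10 min. Km and Vmax from Michaelis–Menten non-linear regression; mechanism from Lineweaver–Burk plots; Ki from Dixon plot over four inhibitor concentrations and from slope/intercept replots. Triplicate.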
row,SMILES,pKi
1,CCOC(=O)c1c(C)nc(N2CCN(S(=O)(=O)c3ccc(NC(C)=O)c(Cl)c3)CC2)nc1-c1ccc(OC)c(OC)c1,8.10

# Tested on: not listed separately
# Assay: Neuroprotective activity in human MC65 cells cultured in TC-deficient medium assessed as inhibition of TC-deficiency induced oxidative stress by measuring increase in cell viability at 60 to 80 uM measured after 12 hrs by MTT assay relative to cells cultured in tetracycline containing medium
# Format: functional
# Conditions: dose 60-80 µM
# Summary of the method: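 MC65 cells grown in MEM, PBS-washed and resuspended in MEM, then seeded at 5×10⁴ cells/well with or without TC. Compounds (80–1 μM) added to TC-free wells and incubated 12 h at 37 °C. MTT (5 mg/ml) added for a further 4 h; formazan dissolved in DMSO:H₂O 1:1 and read at 570 nm. Viability expressed as % of +TC control. Triplicate wells, three runs.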
row,SMILES,Activity
1,CCOC(=O)c1c(C)nc(N2CCN(S(=O)(=O)c3ccc(NC(C)=O)c(Cl)c3)CC2)nc1-c1ccc(OC)c(OC)c1,99.41%

# Tested on: not listed separately
# Assay: Permeability of the compound measured after 16 hrs by PAMPA-BBB assay
# Conditions: not given
row,SMILES,Papp at 16 h
1,CCOC(=O)c1c(C)nc(N2CCN(S(=O)(=O)c3ccc(N)c(Cl)c3)CC2)nc1-c1ccc(OC)c(OC)c1,23.7 ×10⁻⁶ cm/s
2,CCOC(=O)c1c(C)nc(N2CCN(S(=O)(=O)c3ccc(NC(C)=O)c(Cl)c3)CC2)nc1-c1ccc(OC)c(OC)c1,24.3 ×10⁻⁶ cm/s

# Target: T1, Acetylcholinesterase
# Assay: Inhibition of AChE (unknown origin) by DTNB reagent based Ellman's method
# Conditions: not given
# Summary of the method: as §1, with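 “Ellman assay with DTNB read at 412 nm. AChE” for “AChE”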
row,SMILES,pIC50
1,CCc1ccc(NC(=O)COc2c(Cl)cc(Cl)cc2S(=O)(=O)N2CCN(C(=O)c3ccco3)CC2)cc1,5.26

# Target: T2, Cholinesterase
# Assay: Inhibition of BuChE (unknown origin) by DTNB reagent based Ellman's method
# Conditions: not given
# Summary of the method: as §1, with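 “Ellman assay with DTNB read at 412 nm. AChE” for “AChE”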
row,SMILES,pIC50
1,CCc1ccc(NC(=O)COc2c(Cl)cc(Cl)cc2S(=O)(=O)N2CCN(C(=O)c3ccco3)CC2)cc1,5.04

# Reference: ChEMBL document CHEMBL4732210, “Discovery of new phenyl sulfonyl-pyrimidine carboxylate derivatives as the potential multi-target drugs with effective anti-Alzheimer's action: Design, synthesis, crystal structure and in-vitro biological evaluation” (Eur J Med Chem, 2021)
